Assay results published in publication PMC6218153 (Journal of Alzheimer's Disease Reports, 2018).
Marks after values point to notes of the source that are not given here. Where no end group is shown, it is not given here.

Legend:
[1] = Metabolic stability in human brain homogenate; format: in vitro ADME
Method in brief: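 Test compound (100 μM stock in methanol) added to 1 μM final in plasma or brain homogenate (1:3 brain:PBS, w/v) and incubated at room temperature. Sampled at 15 and 30 min and 1, 2 and 4 h; time-zero samples pre-quenched with methanol. Proteins were methanol-precipitated; supernatant evaporated, reconstituted in 0.1% formic acid and analysed by LC/MS/MS. Duplicates per time point; results expressed as % of time 0.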

[2] = PK study in plasma and CSF after single IV, SC or IN dose; format: in vivo, rat
Method in brief: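 Cannulated rats (jugular vein, intracisternal; n = 6/route) received a single dose in PBS: IV or SC ~11 mg/kg over 1 min, or IN ~5.5 mg/kg, 10 μL per nostril at 6-min intervals over 18 min. K2EDTA plasma was taken pre-dose to 165 min and CSF pre-dose to 150/180 min. LC/MS/MS (ESI+, 1007.55 > 876.35) with noncompartmental PK; CL = Dose/AUC. CSF ratio = dose-normalised CSF AUC relative to IV.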

DEEEDEEL [P8, DEEEDEEL]
half-life ([1]; human brain homogenate, 1μM P8, room temperature): 2 h
remaining at 2 h, 1 μM ([1]; human, brain homogenate): 51.4%
P8 concentration in plasma ([2]; IN 5.5 mg/kg single dose, 5 min, Rat 1): 137 ng/mL
P8 concentration in plasma ([2]; IN 5.5 mg/kg single dose, 5 min, Rat 2): 262 ng/mL
P8 concentration in plasma ([2]; IN 5.5 mg/kg single dose, 5 min, Rat 3): 191 ng/mL
P8 concentration in CSF ([2]; IN 5.5 mg/kg single dose, 10 min, Rat 2): 3.09 ng/mL
P8 concentration in CSF ([2]; IN 5.5 mg/kg single dose, 10 min, Rat 3): 32.8 ng/mL
P8 concentration in plasma ([2]; IN 5.5 mg/kg single dose, 15 min, Rat 1): 102 ng/mL
P8 concentration in plasma ([2]; IN 5.5 mg/kg single dose, 15 min, Rat 2): 234 ng/mL
P8 concentration in plasma ([2]; IN 5.5 mg/kg single dose, 15 min, Rat 3): 150 ng/mL
P8 concentration in plasma ([2]; IN 5.5 mg/kg single dose, 25 min, Rat 1): 60.8 ng/mL
P8 concentration in plasma ([2]; IN 5.5 mg/kg single dose, 25 min, Rat 2): 123^b ng/mL
P8 concentration in plasma ([2]; IN 5.5 mg/kg single dose, 25 min, Rat 3): 90.6 ng/mL
P8 concentration in CSF ([2]; IN 5.5 mg/kg single dose, 30 min, Rat 2): 1.03 ng/mL
P8 concentration in CSF ([2]; IN 5.5 mg/kg single dose, 30 min, Rat 3): 1.95 ng/mL
P8 concentration in plasma ([2]; IN 5.5 mg/kg single dose, 35 min, Rat 1): 53.7 ng/mL
P8 concentration in plasma ([2]; IN 5.5 mg/kg single dose, 35 min, Rat 2): 85.9 ng/mL
P8 concentration in plasma ([2]; IN 5.5 mg/kg single dose, 35 min, Rat 3): 66.0 ng/mL
P8 concentration in plasma ([2]; IN 5.5 mg/kg single dose, 50 min, Rat 1): 66.1 ng/mL
P8 concentration in plasma ([2]; IN 5.5 mg/kg single dose, 50 min, Rat 2): 67.7 ng/mL
P8 concentration in plasma ([2]; IN 5.5 mg/kg single dose, 50 min, Rat 3): 45.1 ng/mL
P8 concentration in CSF ([2]; IN 5.5 mg/kg single dose, 60 min, Rat 1): 1.18 ng/mL
P8 concentration in CSF ([2]; IN 5.5 mg/kg single dose, 60 min, Rat 2): 0.632 ng/mL
P8 concentration in CSF ([2]; IN 5.5 mg/kg single dose, 60 min, Rat 3): 1.28 ng/mL
P8 concentration in plasma ([2]; IN 5.5 mg/kg single dose, 70 min, Rat 1): 37.6 ng/mL
P8 concentration in plasma ([2]; IN 5.5 mg/kg single dose, 70 min, Rat 2): 55.3 ng/mL
P8 concentration in plasma ([2]; IN 5.5 mg/kg single dose, 70 min, Rat 3): 32.1 ng/mL
P8 concentration in plasma ([2]; IN 5.5 mg/kg single dose, 90 min, Rat 1): 32.2 ng/mL
P8 concentration in plasma ([2]; IN 5.5 mg/kg single dose, 90 min, Rat 2): 42.8 ng/mL
P8 concentration in plasma ([2]; IN 5.5 mg/kg single dose, 90 min, Rat 3): 20.7 ng/mL
P8 concentration in CSF ([2]; IN 5.5 mg/kg single dose, 100 min, Rat 1): 0.537 ng/mL
P8 concentration in CSF ([2]; IN 5.5 mg/kg single dose, 100 min, Rat 2): 2.39 ng/mL
P8 concentration in CSF ([2]; IN 5.5 mg/kg single dose, 100 min, Rat 3): 0.532 ng/mL
P8 concentration in plasma ([2]; IN 5.5 mg/kg single dose, 110 min, Rat 1): 26.0 ng/mL
P8 concentration in plasma ([2]; IN 5.5 mg/kg single dose, 110 min, Rat 2): 27.0 ng/mL
P8 concentration in plasma ([2]; IN 5.5 mg/kg single dose, 110 min, Rat 3): 13.9 ng/mL
P8 concentration in plasma ([2]; IN 5.5 mg/kg single dose, 130 min, Rat 1): 33.2 ng/mL
P8 concentration in plasma ([2]; IN 5.5 mg/kg single dose, 130 min, Rat 2): 15.0 ng/mL
P8 concentration in plasma ([2]; IN 5.5 mg/kg single dose, 130 min, Rat 3): 14.3 ng/mL
P8 concentration in CSF ([2]; IN 5.5 mg/kg single dose, 150 min, Rat 1): 0.581 ng/mL
P8 concentration in CSF ([2]; IN 5.5 mg/kg single dose, 150 min, Rat 3): 1.16 ng/mL
P8 concentration in plasma ([2]; IN 5.5 mg/kg single dose, 165 min, Rat 1): 32.7 ng/mL
P8 concentration in plasma ([2]; IN 5.5 mg/kg single dose, 165 min, Rat 2): 14.9 ng/mL
P8 concentration in plasma ([2]; IN 5.5 mg/kg single dose, 165 min, Rat 3): 17.1 ng/mL
P8 concentration in plasma ([2]; IV 11.0 mg/kg single dose, 5 min, Rat 1): 102,000 ng/mL
P8 concentration in plasma ([2]; IV 11.0 mg/kg single dose, 5 min, Rat 2): 45,300 ng/mL
P8 concentration in plasma ([2]; IV 11.0 mg/kg single dose, 5 min, Rat 3): 43,600 ng/mL
P8 concentration in CSF ([2]; IV 11.0 mg/kg single dose, 10 min, Rat 2): 50.1^c ng/mL
P8 concentration in CSF ([2]; IV 11.0 mg/kg single dose, 10 min, Rat 3): 85.7^c ng/mL
P8 concentration in plasma ([2]; IV 11.0 mg/kg single dose, 15 min, Rat 2): 12,600 ng/mL
P8 concentration in plasma ([2]; IV 11.0 mg/kg single dose, 15 min, Rat 3): 8,460 ng/mL
P8 concentration in plasma ([2]; IV 11.0 mg/kg single dose, 25 min, Rat 1): 4,250 ng/mL
P8 concentration in plasma ([2]; IV 11.0 mg/kg single dose, 25 min, Rat 2): 5,650 ng/mL
P8 concentration in plasma ([2]; IV 11.0 mg/kg single dose, 25 min, Rat 3): 3,230 ng/mL
P8 concentration in CSF ([2]; IV 11.0 mg/kg single dose, 30 min, Rat 1): 42.5 ng/mL
P8 concentration in CSF ([2]; IV 11.0 mg/kg single dose, 30 min, Rat 2): 48.2^c ng/mL
P8 concentration in CSF ([2]; IV 11.0 mg/kg single dose, 30 min, Rat 3): 39.3 ng/mL
P8 concentration in plasma ([2]; IV 11.0 mg/kg single dose, 35 min, Rat 1): 2,160 ng/mL
P8 concentration in plasma ([2]; IV 11.0 mg/kg single dose, 35 min, Rat 2): 2,710 ng/mL
P8 concentration in plasma ([2]; IV 11.0 mg/kg single dose, 35 min, Rat 3): 1,770 ng/mL
P8 concentration in plasma ([2]; IV 11.0 mg/kg single dose, 50 min, Rat 1): 878 ng/mL
P8 concentration in plasma ([2]; IV 11.0 mg/kg single dose, 50 min, Rat 2): 1,190 ng/mL
P8 concentration in plasma ([2]; IV 11.0 mg/kg single dose, 50 min, Rat 3): 713 ng/mL
P8 concentration in CSF ([2]; IV 11.0 mg/kg single dose, 60 min, Rat 1): 22.8 ng/mL
P8 concentration in CSF ([2]; IV 11.0 mg/kg single dose, 60 min, Rat 2): 17.8 ng/mL
P8 concentration in CSF ([2]; IV 11.0 mg/kg single dose, 60 min, Rat 3): 16.9 ng/mL
P8 concentration in plasma ([2]; IV 11.0 mg/kg single dose, 70 min, Rat 1): 392 ng/mL
P8 concentration in plasma ([2]; IV 11.0 mg/kg single dose, 70 min, Rat 2): 313 ng/mL
P8 concentration in plasma ([2]; IV 11.0 mg/kg single dose, 70 min, Rat 3): 199 ng/mL
P8 concentration in CSF ([2]; IV 11.0 mg/kg single dose, 100 min, Rat 1): 10.7 ng/mL
P8 concentration in CSF ([2]; IV 11.0 mg/kg single dose, 100 min, Rat 2): 8.69 ng/mL
P8 concentration in CSF ([2]; IV 11.0 mg/kg single dose, 100 min, Rat 3): 4.08 ng/mL
P8 concentration in plasma ([2]; IV 11.0 mg/kg single dose, 110 min, Rat 1): 93.1 ng/mL
P8 concentration in plasma ([2]; IV 11.0 mg/kg single dose, 110 min, Rat 2): 36.4 ng/mL
